“Also recorded” adds a separate entry of the source. Like-named read-outs stand apart in the source and are kept apart here.
Columns and labels:
[1] = system: UM cell lines (MP41, MP38, MP46); test: Concentration-response cell viability, UM cell lines overall; assay type: cell-based, human; settings: 72 h
WS1 fibroblast cell line = test: Viability assay on non-cancerous fibroblasts; assay type: cell-based; settings: for IC50: Fibroblast, read-out: fibroblast IC50; for fold higher IC50 / lower toxicity for non-cancerous cells than for UM cells: WS1 fibroblast IC50 vs UM IC50
Summary of the method: (§1)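 Cells treated 72 h with a 10-point 1:3 dilution series from nominal 10 μM top (one compound started at 300 nM), n = 4. Viability read by CellTiter-Glo ATP luminescence and normalized to 0.1% DMSO controls. IC50 and % viability derived by four-parameter log(inhibitor) vs. response fit with variable slope.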

[2] = system: MP41 metastatic UM xenograft; test: Metastatic UM xenograft mouse model; assay type: in vivo, NSG mice; settings: for survival in comparison with the vehicle group: log-rank test, p > 0.10
Summary of the method: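 Female NSG mice, 16 weeks old, given 1 × 10^5 FACS-sorted RFP-luciferase-transduced MP41 cells via tail vein; n = 10 per group, randomized. From day 7, test compound dosed at 2 mg/kg IP weekly. Weekly IVIS imaging 10 min after 150 mg/kg IP d-luciferin. Endpoint was >20% weight loss or health decline; organs imaged ex vivo; survival compared by log-rank.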

[3] = system: MP41 cells extracted from mouse liver metastases; test: Ex vivo resistance testing of UM cells from mouse liver metastases; assay type: cell-based, human; settings: relative to cells from vehicle group
Summary of the method: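 Liver tissue from treated and vehicle mice minced and digested overnight at 4°C in D-MEM with 400 U/mL type IV collagenase and 0.5 μg/mL amphotericin B. Cells grown in UM medium, confirmed as MP41 by RFP fluorescence, then given 10-point 1:3 dilution series for 72 h. Viability read by CellTiter-Glo ATP luminescence relative to 0.1% DMSO.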

MP41 and MP38 cells = test: HDAC3 / HDAC8 inhibitor concentration-response testing; assay type: cell-based, human; settings: alone or in combination
Summary of the method: as §1

UM cells = test: Synergy testing of romidepsin and quisinostat with other hit compounds; assay type: cell-based, human; settings: plus EC20 of other candidate compound
[4] = system: UM cell lines, including UMM66 cells; test: Romidepsin from two sources in UM cell lines including UMM66; assay type: cell-based; settings: Homo sapiens, read-out: IC50 in all UM cell lines including UMM66
[5] = Homo sapiens, read-out: UM IC50, UM cell lines, 72 h
[6] = read-out: UM IC50, UM cell lines

## CC[C@@]1(O)C(=O)OCc2c1cc1n(c2=O)Cc2cc3ccccc3nc2-1 [(S)-(+)-Camptothecin]
[1]; Homo sapiens, read-out: UM IC50
  IC50: ~334 nM

## COc1ccc(-c2nc(N3CCOCC3)c3sc(CN(C)c4ncc(C(=O)NO)cn4)cc3n2)cn1 [Fimepinostat]
WS1 fibroblast cell line
  IC50: ~55 nM
  fold higher IC50 / lower toxicity for non-cancerous cells than for UM cells: 4- to 5 fold
[1]; [5]
  IC50: ~11 nM

## Nc1ccn([C@@H]2O[C@H](CO)[C@@H](O)C2(F)F)c(=O)n1 [Gemcitabine]
[1]; [5]
  IC50: ~493 nM

## CCS(=O)(=O)Nc1ccc(Oc2ccc(F)cc2F)c(-c2cn(C)c(=O)c3[nH]ccc23)c1 [Mivebresib]
[2]; femur, spinal cord
  metastases detected in organs (ex vivo IVIS): prevented the development of detectable spinal cord and femur metastases
[3]
  acquired drug resistance after long-term in vivo treatment: No significant resistance was detected
WS1 fibroblast cell line
  IC50: > 10000 nM
[1]; [5]
  IC50: ~125 nM

## COc1ccc(Cn2ccc3ccc(C(=O)NO)cc32)cc1 [PCI-34051]
MP41 and MP38 cells
  potency of HDAC3 / HDAC8 inhibitor: neither was potent

## Cc1[nH]c2ccccc2c1CCNCc1ccc(/C=C/C(=O)NO)cc1 [Panobinostat]
WS1 fibroblast cell line
  IC50: ~124 nM
  fold higher IC50 / lower toxicity for non-cancerous cells than for UM cells: 4- to 5 fold
[1]; [5]
  IC50: ~26 nM

## COc1cc([C@@H]2c3cc4c(cc3[C@H](O)[C@H]3COC(=O)[C@H]23)OCO4)cc(OC)c1OC [Podofilox]
[1]; [5]
  IC50: ~9.36 nM

## Cn1cc(CNCC2CCN(c3ncc(C(=O)NO)cn3)CC2)c2ccccc21 [Quisinostat]
[2]
  survival in comparison with the vehicle group: did not significantly improve survival rates
[3]
  acquired drug resistance after long-term in vivo treatment: No significant resistance was detected
WS1 fibroblast cell line
  IC50: ~118 nM
  fold higher IC50 / lower toxicity for non-cancerous cells than for UM cells: approximately 9 fold
[1]; [5]
  IC50: ~14 nM
UM cells
  synergy with the other 16 compounds: did not find significant synergy

## Nc1cc(F)ccc1NC(=O)/C=C/c1cnn(C/C=C/c2ccccc2)c1 [RGFP966]
MP41 and MP38 cells
  potency of HDAC3 / HDAC8 inhibitor: neither was potent

## C/C=C1\NC(=O)[C@H]2CSSCC/C=C/[C@H](CC(=O)N[C@H](C(C)C)C(=O)N2)OC(=O)[C@H](C(C)C)NC1=O [Romidepsin]
[4]
  IC50: 2.4 to 5.7 nM
[2]
  survival in comparison with the vehicle group: did not significantly improve survival rates; also recorded: did not improve the survival rate
[3]
  acquired drug resistance after long-term in vivo treatment: No significant resistance was detected
[1]; [5]
  IC50: ~3.5 nM
UM cells
  synergy with the other 16 compounds: did not find significant synergy

## CC(C)C[C@H](NC(=O)[C@H](Cc1ccccc1)NC(=O)c1cnccn1)B(O)O [Velcade]
WS1 fibroblast cell line
  IC50: ~57 nM
[1]; [5]
  IC50: ~7.6 nM
[1]; [6]
  IC50: ~8 nM

## Cucurbitacin B
[1]; [6]
  IC50: ~37.9 nM

From paper PMC11482939 (bioRxiv, 2025)
